The results in this text go back to ChEMBL document CHEMBL2321737, “Selective inhibition of glycosyltransferases by bivalent imidazolium salts” (Bioorg Med Chem, 2013).

Assay [1] addresses T1, Beta-1,3-galactosyltransferase 5 (Homo sapiens) (UniProt Q9Y2C3).
T1 sequence (whole entry): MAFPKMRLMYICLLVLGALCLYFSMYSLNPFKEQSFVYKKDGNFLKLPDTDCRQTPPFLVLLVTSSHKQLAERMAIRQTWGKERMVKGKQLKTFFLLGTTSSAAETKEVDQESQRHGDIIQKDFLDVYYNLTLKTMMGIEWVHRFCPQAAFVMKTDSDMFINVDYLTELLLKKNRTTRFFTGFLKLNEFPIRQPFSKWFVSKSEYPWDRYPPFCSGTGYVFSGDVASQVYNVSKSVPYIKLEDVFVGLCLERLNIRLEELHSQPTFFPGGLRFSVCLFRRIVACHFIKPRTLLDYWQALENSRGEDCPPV
The experiment in a line: Inhibition of human recombinant soluble His-tagged beta3-GalT5 expressed in insect cells using GlcNAcbeta-Bn as substrate at 0.5 mM after 1 hr relative to control. The method, boiled down:
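Soluble His-tagged human β3-GalT5 expressed in insect cells and purified, 0.37 µg. Acceptor 0.5 mM GlcNAcβ-Bn, donor 0.5 mM UDP-Gal, inhibitor 0.5 mM bis-imidazolium salt in 10% ethanol. 1 h at 37 °C. Product isolated on AG1-X8 resin and counted by scintillation. % inhibition versus no-inhibitor control; blanks lacked acceptor. Mean ± SD of replicates.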

In assay [2] the target is T2, Alpha-1,6-mannosyl-glycoprotein 2-beta-N-acetylglucosaminyltransferase (Homo sapiens) (UniProt Q10469).
T2 sequence (whole entry): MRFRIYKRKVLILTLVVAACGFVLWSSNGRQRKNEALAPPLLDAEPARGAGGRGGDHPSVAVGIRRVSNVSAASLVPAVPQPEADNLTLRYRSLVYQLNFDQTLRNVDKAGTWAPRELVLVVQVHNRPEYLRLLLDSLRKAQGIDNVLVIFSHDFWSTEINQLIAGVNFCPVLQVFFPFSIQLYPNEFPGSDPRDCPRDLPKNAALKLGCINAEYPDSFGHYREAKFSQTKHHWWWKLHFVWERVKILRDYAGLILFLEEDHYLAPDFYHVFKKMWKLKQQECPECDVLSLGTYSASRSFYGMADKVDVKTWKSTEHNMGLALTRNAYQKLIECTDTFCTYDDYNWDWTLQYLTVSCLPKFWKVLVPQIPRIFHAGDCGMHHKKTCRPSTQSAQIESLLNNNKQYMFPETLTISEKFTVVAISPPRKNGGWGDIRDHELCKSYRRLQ
The assay can be described thus: Inhibition of human GNT2 […] using GnMan3-octyl as substrate at 0.5 mM after 1 hr in presence of phosphatidylcholine.

Assay [3] has as its target T3, Acetylgalactosaminyl-O-glycosyl-glycoprotein beta-1,3-N-acetylglucosaminyltransferase (Homo sapiens) (UniProt Q6ZMB0).
T3 sequence (whole entry): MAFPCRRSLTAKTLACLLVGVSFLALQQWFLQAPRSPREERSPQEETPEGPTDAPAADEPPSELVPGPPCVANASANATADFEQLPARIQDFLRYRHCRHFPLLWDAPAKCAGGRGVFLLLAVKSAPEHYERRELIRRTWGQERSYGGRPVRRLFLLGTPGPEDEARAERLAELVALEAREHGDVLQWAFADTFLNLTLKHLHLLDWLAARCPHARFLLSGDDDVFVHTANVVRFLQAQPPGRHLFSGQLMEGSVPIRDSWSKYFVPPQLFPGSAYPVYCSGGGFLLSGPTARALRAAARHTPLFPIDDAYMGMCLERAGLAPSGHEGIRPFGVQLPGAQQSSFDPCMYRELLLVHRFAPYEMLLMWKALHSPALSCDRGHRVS
The experiment in a line: Inhibition of human B3GnT6 using GalNAcalpha-Bn as substrate at 0.5 mM after 1 hr in presence of phosphatidylcholine.

The species entered for assay [4] is Homo sapiens. The assay can be described thus: Inhibition of human C2GnT2 using Galbeta3GalNAcalpha-Bn as substrate at 0.5 mM after 1 hr in presence of phosphatidylcholine.
Assay [5] concerns the target Beta-1,3-galactosyltransferase 5 (Homo sapiens) (UniProt Q9Y2C3). The assay can be described thus: Inhibition of human recombinant soluble His-tagged beta3-GalT5 expressed in insect cells using GlcNAcbeta-Bn as substrate at 0.5 mM after 1 hr in presence of triton X-100.
Assay [6] is described as follows: Inhibition of human GNT1 using Man3-octyl as substrate at 0.5 mM after 1 hr in presence of phosphatidylcholine.
The species named for assay [7] is Homo sapiens. The experiment in a line: Inhibition of human C2GnT2 using GlcNAcbeta3GalNAcalpha-pnp as substrate at 0.5 mM after 1 hr in presence of phosphatidylcholine.
For assay [8], the target named is T4, Beta-1,4-galactosyltransferase 1 (Bos taurus) (UniProt P08037).
T4 sequence (whole entry): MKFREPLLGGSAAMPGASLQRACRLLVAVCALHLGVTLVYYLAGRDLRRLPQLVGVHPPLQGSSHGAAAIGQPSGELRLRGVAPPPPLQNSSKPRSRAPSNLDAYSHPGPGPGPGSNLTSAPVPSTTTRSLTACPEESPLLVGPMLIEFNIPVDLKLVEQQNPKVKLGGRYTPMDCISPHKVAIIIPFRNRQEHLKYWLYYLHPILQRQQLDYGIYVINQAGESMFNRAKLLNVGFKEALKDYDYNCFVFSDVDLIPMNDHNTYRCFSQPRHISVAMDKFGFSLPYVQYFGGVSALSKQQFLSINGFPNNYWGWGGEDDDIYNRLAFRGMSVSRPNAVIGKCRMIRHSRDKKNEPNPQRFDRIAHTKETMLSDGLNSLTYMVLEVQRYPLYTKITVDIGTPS
The experiment in a line: Inhibition of bovine milk beta4-GalT1 using GlcNAcbeta-Bn as substrate at 0.5 mM after 1 hr relative to control. The method, boiled down:
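Single point at 0.5 mM bis-imidazolium salt, 10% ethanol. Acceptor 0.5 mM GlcNAcβ-Bn, donor 0.5 mM UDP-Gal. […] Enzyme: 0.34 µg His-tagged human β4-GalT1 from BL21, or bovine milk β4-GalT1. Mean ± SD of replicates.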

In assay [9] the target is T5, Beta-1,3-galactosyl-O-glycosyl-glycoprotein beta-1,6-N-acetylglucosaminyltransferase (Homo sapiens) (UniProt Q02742).
T5 sequence (whole entry): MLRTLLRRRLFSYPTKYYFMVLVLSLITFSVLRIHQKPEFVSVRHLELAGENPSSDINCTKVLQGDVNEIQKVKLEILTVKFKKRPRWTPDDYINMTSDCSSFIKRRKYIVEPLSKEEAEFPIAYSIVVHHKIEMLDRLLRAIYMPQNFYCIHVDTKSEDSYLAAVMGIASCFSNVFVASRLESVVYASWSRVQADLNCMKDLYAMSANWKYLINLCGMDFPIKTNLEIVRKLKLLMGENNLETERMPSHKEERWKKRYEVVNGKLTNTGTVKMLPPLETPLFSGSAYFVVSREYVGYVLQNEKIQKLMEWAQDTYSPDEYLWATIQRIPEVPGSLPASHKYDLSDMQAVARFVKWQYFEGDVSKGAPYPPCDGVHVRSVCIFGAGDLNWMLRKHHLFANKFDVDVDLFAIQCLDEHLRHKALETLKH
The experiment in a line: Inhibition of human C2GnT1 using Galbeta3GalNAcalpha-Bn as substrate at 0.5 mM after 1 hr in presence of phosphatidylcholine.

Where “and” joins values, the source holds several entries; their conditions need not be identical. Equal entries are not always repeated. Calls of active or inactive are those of the source. No cut-off for these calls is given here. Where only a bound is given, the exact number is not on record here.

For `C[n+]1ccn(CCCCCCCCCCCCCCCCCCCCn2cc[n+](C)c2)c1`, the inhibition – broadly, the percentage by which the read-out fell short of the control – was 79.2% and 84% in assay [1]; less than 1% in assay [2]; 80% and 94.4% in assay [3]; less than 1% in assay [4]; less than 1% in assay [6]; less than 1% in assay [7]. The inhibition was 40.7% and 54% in assay [8]; 100% in assay [9]. In assay [5], the inhibition result is “inactive”.
